Screening results: PubChem, several laboratories
Sampled rows, rich in hits. Any-hit rate of the full collection: about 6.4%.
Fibroblast inh: antiproliferative effect on LL 47 fibroblasts – human, LL 47 cells, CellTiter-Glo luminescence, primary screen; actives 1.1% (n = 85,000); viability, % at 10 µM; AID 719, 2007; LL 47 human lung fibroblast viability, ATP luminescence; stronger effect = lower value;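 active = viability at or below 50% in the single dose screen; inactive = viability above 50%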;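 note: compound exposure lasted 72 h before the ATP readout; 100% = median luminescence of untreated cell-only wells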
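Test system: LL 47 human lung fibroblasts / Incubation: 72 h compound exposure at 37 °C after overnight plating / Technique: luminescent ATP detection, CellTiter-Glo / Compound dosing: 0.1% DMSO in all compound wells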
H69AR inhibit: proliferation blockers of H69AR lung cancer cells, primary screen, cell-based, human, 86K library; H69AR lung tumor viability, ATP luminescence, 72 h; stronger effect = lower value; viability, % at 10 µM; actives 6% (n = 85,000); AID 598, 2007;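 active = viability at or below 40%; inactive = viability above 40%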;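 note: multidrug resistant small cell line overexpressing MRP-1 efflux transporter; 100% = mean luminescence of untreated control wells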
Ecoli WT expand: growth inhibitors of wild-type E. coli, primary screen, strain BW25113, expanded library, OD600; OD600 absorbance; growth inhibition, % at 100 µM; actives 0.15% (n = 98,000);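 active = growth inhibition above about 50% at one test dose, limit read from the data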;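 note: growth measured after 20 h incubation at 37 °C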
HUVEC inhibit: inhibitors of HUVEC proliferation, primary screen, cell-based, 384-well; CellTiter-Glo luminescence, 72 h; stronger effect = lower value; AID 648, 2007; actives 1.1% (n = 86,000); viability, % at 10 µM (by protocol);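 active = viability at or below 30%; inactive = viability above 30%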;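 note: 100% = median luminescence of DMSO-only cell control wells on each plate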
Ecoli tolC: growth inhibitors of E. coli tolC mutant, primary screen, strain BW25113 ΔtolC::kan, 384-well. OD615. growth inhibition, % at 10 µM (by protocol). actives 2.2% (n = 65,000). AID 573, 2007;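 active = growth inhibition at or above a cutoff equal to the mean over every tested compound plus 3 SD, cut at about 60% in these data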;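 note: growth measured after 20 h incubation at 37 °C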
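Test system: E. coli BW25113 ΔtolC::kan bacteria | Medium: Kanamycin-containing LB broth (50 µg/mL) | Dosing: One dose of 10 µM final | Times: 20 h incubation with compound, 37 °C | Detection: Optical density read at 615 nm | Read-out basis: Percent growth inhibition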
Jurkat tox 60K: cytotoxicity toward Jurkat T cells, primary screen, cytotoxicity control, cell-based, Jurkat E6.1, 60K MLSMR library | AID 463, 2006 | Jurkat E6.1 viability, ATP luminescence, 48 h | inhibition, % at 4 µM | actives 1.2% (n = 56,000);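 active = inhibition above the mean inhibition of all tested compounds plus 3 SD, cut at about 28% in these data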
The depositor's hits bear a star; · = not tested or not shown.

SMILES	Fibroblast inh	H69AR inhibit	Ecoli WT expand	HUVEC inhibit	Ecoli tolC	Jurkat tox 60K
Cc1cccc(N2CCN(C(=O)C34CC5CC(CC(C5)C3)C4)CC2)c1C	93	67	-6	94	63*	-8
CCN(CC)CCNc1nc2cc(OC)c(OC)cc2c2nc(-c3ccccc3)nn12	2.7*	15*	3	11*	·	·
Cc1cc(C)cc(C(=O)N2CC(=O)Nc3ccccc32)c1	50*	35*	1	45	·	·
Cc1cc(NCCCn2ccnc2)n2ncc(-c3ccc(Cl)cc3)c2n1	22*	19*	29	9.4*	·	·
CC1Cc2cc(/C(O)=C3/C(=O)C(=O)N(CCCn4ccnc4)C3c3cccnc3)ccc2O1 (centres undefined)	101	79	2	101	·	·
COc1ccc(CN(Cc2nc3ccccc3c(=O)[nH]2)C(=O)NC2CCCCC2)cc1	98	87	-2	78	27	1
O=C(C1c2ccccc2Oc2ccccc21)N1CCN(c2ccc(Cl)cc2)CC1	87	39*	-24	82	·	·
COc1ccc2c(-c3ccccc3)cc(N3CCOCC3)nc2c1	97	73	-14	99	100*	0
Cc1cc2c(N=O)c(NO)ccc2[nH]1	1.9*	·	48	60	-7	75*
COc1cc(/C=N/n2c(C)nnc2C)cc(OC)c1OC	100	105	3	89	6	·
COCCCn1c(SCC(=O)Nc2nnc(C)s2)nnc1-c1ccoc1C	102	97	-3	96	16	-2
CCCCNC(=O)c1sc(=S)n(-c2ccccc2OC)c1N	95	95	4	104	·	·
CCCCCn1c(SC(C)C(C)=O)nc2c1c(=O)[nH]c(=O)n2C (centres undefined)	83	79	7	107	2	-1
O=C(CSc1ncnc2c1oc1ccccc12)Nc1nc2ccccc2s1	103	13*	-2	16*	·	·
COc1cccc(C(=O)Nc2nnc(-c3ccc(Cl)cc3)o2)c1	·	·	·	·	100*	-3
CCOC(=O)c1[nH]c(C)c(C(=O)NCc2ccc(Cl)cc2)c1C	105	88	-18	79	-1	-3
O=C1CC(c2ccco2)CC(O)=C1C=NCC1CCNCC1 (centres undefined)	94	92	-6	99	-8	2
O=C1S/C(=C/c2ccc(N3CCOCC3)o2)C(=O)N1Cc1ccc(F)cc1	67	26*	-11	71	·	·
CCC(Sc1nc2n[nH]c(C)c2c(=N)n1-c1cccc(Cl)c1)C(=O)NCCOC (centres undefined)	·	·	11	·	-17	6
COc1cc(C2C(C#N)=C(N)Oc3c2oc(CO)cc3=O)cc(OC)c1OC (centres undefined)	90	67	1	106	-22	-2
CC(=O)c1cccc(NC(=O)Nc2ccc3c(c2)N(C)C(=O)CS3)c1	93	24*	24	34	11	·
COC(=O)CSC1=C(C#N)C(c2sccc2C)CC(=O)N1 (centres undefined)	·	·	·	·	-14	4
O=C(Nc1nc(=O)c2ccccc2s1)c1ccc(F)cc1	86	50	·	75	·	·
COc1ccc2c(c1)N(C)C(=O)CC(c1ccccc1)=N2	103	101	0	101	8	-6
O=C(OCC(=O)N(C1CCCCC1)C1CCCCC1)c1cnccn1	107	1.2*	9	98	4	5
SMILES	Fibroblast inh	H69AR inhibit	Ecoli WT expand	HUVEC inhibit	Ecoli tolC	Jurkat tox 60K
CCC(C)(C)n1nnnc1CN(Cc1cccs1)Cc1cc2cc(OC)ccc2[nH]c1=O	89	54	-5	78	51	2
O=C(NC1CCCCC1)N1CCCC(c2nc3ccccc3[nH]2)C1 (centres undefined)	99	81	-1	91	-12	3
CCN(c1ccccc1)S(=O)(=O)c1ccc(NCC2COc3ccccc3O2)nc1 (centres undefined)	90	72	-21	61	62*	4
COC(=O)C1=CN(CC2CCCO2)C=C(C(=O)OC)C1c1ccsc1 (centres undefined)	90	48	1	86	2	1
Cc1ccnc2ccc(-c3nc4ccccc4o3)cc12	73	60	-11	30*	13	-4
CCOC(=O)c1cc(-c2ccccc2)sc1NC(=O)CC(C)C	·	·	7	·	·	·
Cc1cc(NC(=O)c2cc(-c3cccs3)nc3ccccc23)no1	·	·	-5	·	12	14
COC(=O)c1ccc(NC(=O)c2sc3nc(-c4ccccc4)cn3c2C)cc1	100	37*	-14	70	-5	16
CCn1cc(C(=O)NCc2cccnc2)c(=O)c2cc(F)c(N3CCN(C(=O)c4ccco4)CC3)cc21	102	35*	97*	107	·	·
CCn1c(SCC(=O)N2c3ccccc3CCc3ccccc32)nc2c1c(=O)n(C)c(=O)n2C	99	14*	·	94	-4	6
Cc1[nH]c(=O)[nH]c(=O)c1S(=O)(=O)N1CCN(c2ccccc2F)CC1	·	·	0	·	·	·
O=C1c2[nH]nc(-c3ccccc3O)c2C(c2cccc(O)c2)N1Cc1ccco1 (centres undefined)	89	38*	18	82	·	·
O=S(=O)(c1cccc(Cl)c1Cl)N1CCCCC1	93	96	12	88	11	-2
COCC(=O)Nc1nc2ccccc2s1	99	94	5	109	·	·
COC(=O)c1sc(S(=O)(=O)NCc2cccs2)c(C(=O)OC)c1C	57	87	25	89	21	-2
CCN(CC)CCOC(=O)c1cccc(Br)c1	107	88	-7	102	2	1
COc1ccc(-c2cc(C(F)(F)F)nc(N3CCN(c4ccc(F)cc4)CC3)n2)cc1OC	94	17*	-6	68	-10	·
COc1cccc(N2CCN(c3ncnc4c3[nH]c3ccccc34)CC2C)c1 (centres undefined)	·	·	-14	·	2	·
CCOC(=O)N1CCN(CC(=O)Nc2c(C(=O)OC)[nH]c3ccccc23)CC1	94	44	9	105	-39	2
Cc1ccc(-n2c(=O)c3sccc3n(CC(=O)NCc3ccco3)c2=O)cc1	99	80	2	99	-14	-8
CC1Cc2ccccc2N1C(=O)C1CCCN(S(=O)(=O)c2cccc3cccnc23)C1 (centres undefined)	82	37*	2	80	35	7
CCC(C)(C)n1nnnc1C(c1ccc(O)c(OC)c1)N1CCN(c2nc3ccccc3s2)CC1 (centres undefined)	94	14*	1	93	6	6
COC(=O)c1ccc(COC(=O)c2ccccn2)cc1	101	90	-1	100	5	-3
CCS(=O)(=O)Nc1c(C)n(C)n(-c2ccccc2)c1=O	111	92	2	101	·	·
Cc1ccc2cc3c(N)c(C(=O)N4CC(=O)Nc5ccccc54)sc3nc2c1	·	·	-18	·	·	·
CC(=O)c1ccc(Nc2nc(NCCO)nc(OC(C(F)(F)F)C(F)(F)F)n2)cc1	104	58	·	62	·	·
